Source: ChEMBL document CHEMBL1134248, “1,4-Benzodiazepine peripheral cholecystokinin (CCK-A) receptor agonists” (2001)

Columns and labels:
[1] = species on record: Cavia porcellus; test: In vitro functional efficacy determined by maximal contraction of isolated guinea pig gallbladder at 1 uM concentration of compound relative to CCK-8 at 1 uM
In short: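 Isolated guinea pig gallbladder exposed to test ligand for 30 min at 37 °C. Maximal contraction at a single compound concentration is expressed relative to the CCK-8 contraction, set at 100%. Selective CCK-A antagonist MK-329 was used to check reversal of agonist responses.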

[2] = test system: Rattus norvegicus; test: In vivo anoretic efficacy in the rat conditioned feeder assay measured as dose that produced half maximal response; format: functional
In short: (§1)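 Fasted rats in a conditioned-feeder model, dosed intraperitoneally; food intake measured at 30 min versus control animals. %Max is the percentage reduction in intake at 10 µmol/kg (CCK-8 at 0.5 µmol/kg). ED50 is the dose producing 50% of the maximal response seen at 10 µmol/kg.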

[3] = species on record: Cavia porcellus; test: Concentration at which 50% of the maximal contraction was observed for % CCK; format: functional
In short: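 Isolated guinea pig gallbladder strips incubated with test ligand 30 min at 37 °C; contraction read as efficacy relative to CCK-8 (1 µM) = 100%. Single-concentration efficacy taken at 30 µM. Full dose–response curves run for ligands giving >40% of the CCK-8 response; ED50 is the concentration giving 50% of maximal contraction. Agonism checked for reversal by CCK-A antagonist MK-329.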

[4] = test system: Rattus norvegicus; test: Percentage maximal response in rats at 10 umol/kg administered intraperitoneally; format: functional; in short: as §1

COc1ccc(N(C(=O)CN2C(=O)C(Cc3n[nH]c4ccccc34)N=C(c3ccccc3)c3ccccc32)C(C)C)cc1 (configuration not stated)
inhibition at 1 µM [1]: 27%

COc1ccc(N(C(=O)CN2C(=O)C(NC(=O)Nc3cccc(C(=O)O)c3)[N+]([O-])=C(C3CCCCC3)c3ccccc32)C(C)C)cc1 (configuration not stated)
ED50 [2]: 80 nmol/kg | ED50 [3]: 0.003 µM | Max [4]: 69%

COc1ccc(N(C(=O)CN2C(=O)C(NC(=O)Nc3ccccc3)[N+]([O-])=C(C)c3ccccc32)C(C)C)cc1 (configuration not stated)
ED50 [3]: 0.202 µM

COc1ccc(N(C(=O)CN2C(=O)C(NC(=O)Nc3ccccc3)[N+]([O-])=C(C3CCCCC3)c3ccccc32)C(C)C)cc1 (configuration not stated)
ED50 [2]: 25 nmol/kg | ED50 [3]: 0.342 µM | Max [4]: 75%

COc1ccc(N(C(=O)CN2C(=O)C(CC(=O)Nc3ccccc3)N=C(c3ccccc3)c3ccccc32)C(C)C)cc1 (configuration not stated)
ED50 [3]: 1.1 µM

COc1ccc(N(C(=O)CN2C(=O)C(NC(=O)Nc3ccccc3)N=C(C)c3ccccc32)C(C)C)cc1 (configuration not stated)
ED50 [3]: 0.296 µM

CC(C)N(C(=O)CN1C(=O)C(Cc2c[nH]c3ccccc23)N=C(c2ccccc2)c2ccccc21)c1ccccc1 (configuration not stated)
ED50 [3]: 0.041 µM

COc1ccc(N(C(=O)CN2C(=O)C(NC(=O)c3cc4ccccc4[nH]3)[N+]([O-])=C(C3CCCCC3)c3ccccc32)C(C)C)cc1 (configuration not stated)
ED50 [3]: 0.131 µM

COc1ccc(N(C(=O)CN2C(=O)C(NC(=O)Nc3ccccc3)N=C(C3CCCCC3)c3ccccc32)C(C)C)cc1 (configuration not stated)
ED50 [3]: 0.233 µM

COc1ccc(N(C(=O)CN2C(=O)C(Cc3n[nH]c4ccccc34)[N+]([O-])=C(c3ccccc3)c3ccccc32)C(C)C)cc1 (configuration not stated)
ED50 [2]: 150 nmol/kg | ED50 [3]: 0.013 µM | Max [4]: 79%

COc1ccc(N(C(=O)CN2C(=O)C(NC(=O)Nc3cccc(C(=O)O)c3)N=C(c3ccccc3)c3ccccc32)C(C)C)cc1 (configuration not stated)
inhibition at 1 µM [1]: 27%
